From ChEMBL document CHEMBL4513216, “Probing the Open Global Health Chemical Diversity Library for Multistage-Active Starting Points for Next-Generation Antimalarials” (ACS Infect Dis, 2020)

Test: Toxicity liver stage against HepG2, at 10uM
Format: cell-based
Design: test concentration 10 uM, cell line HepG2-A16-CD81EGFP
Settings: human, HepG2-A16-CD81EGFP cells; read-out: INHIBITION
In short: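 Uninfected HepG2-A16-CD81EGFP cells, 3 × 10^3 per well, 1536-well, plated on prespotted compound at 10 μM final, parasite-free screening media added to match infected plates; puromycin 10 μM positive, DMSO 0.5% negative; run in parallel with 48 h PbLuc assay at 37 °C, 5% CO2; viability by CellTiter-Glo luminescence, normalized to controls.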

Compound	cytotoxicity at 10 µM
CC(C)Nc1nc(C(=O)Nc2ccccn2)cs1	5.15%
COc1ccc(-c2cc(C(=O)Nc3nc[nH]n3)[nH]n2)cc1	-12.1%
Cn1cccc1CN(C(=O)CC(CC(=O)O)c1cccs1)C1CC1 (stereo unspecified)	2.27%
O=C(c1ccnnc1)N1CC2(CCN(c3ncccn3)C2)C1	5.62%
O=C(c1ccoc1)N1C[C@@H]2CN(c3ncccn3)C[C@@H]2C1	-5.3%
Cc1ccnc(OC[C@]23COC[C@H]2CN(C(=O)Cc2ccsc2)C3)n1	-0.376%
CC(=O)N1[C@H](Cn2cncn2)C[C@@H]2CN(c3ncccn3)CC[C@@H]21	-2.96%
Cc1ccccc1C(=O)N1CC(C(=O)NCC2CC2)C2(CCOCC2)C1 (stereo unspecified)	3.54%
O=C1NCC[C@]12CN(Cc1ccsc1)C[C@H]2c1ccccc1	-142%
CC1(C)CC(=O)c2cnc3nc(N4CCOCC4)nc(O)c3c2C1	1.21%
O=C(CSC1CCc2ccccc2NC1=O)NC1CC1 (stereo unspecified)	6.58%
CCOc1ccc(Cl)cc1CNCCCn1ccnc1	1.36%
Cn1cc(C[C@H]2[C@@H](O)CCN2C(=O)C2CC=CC2)cn1	5.6%
NC(=O)c1c(-c2ccc(Cl)cc2Cl)csc1NC(=O)CCCC(=O)O	5.97%
c1ccc(CO[C@H]2CN(c3ncccn3)C[C@@]23CCCO3)cc1	-6.11%
CNC(=O)C1CN(c2cc(C)ncn2)CCN1Cc1ccccc1 (stereo unspecified)	10%
CN1CCCC1c1cncc(C(=O)NCCN2CCCC2)n1 (stereo unspecified)	8.6%
COc1ccc(F)cc1C(=O)N(C)[C@@H]1CC[C@@H](O)[C@@H]1O	7.81%
Cc1cccc(C2CCN(S(=O)(=O)c3cn(C)cn3)CC2)n1	-20.2%

Compound	cytotoxicity at 10 µM
NC(=O)CN1CCC(c2cncc(-c3cccc(Cl)c3)n2)CC1	-26.4%
COc1ccccc1[S+]([O-])CC(=O)NCc1cc(F)cc(F)c1 (stereo unspecified)	24.3%
CNS(=O)(=O)c1cccc(S(=O)(=O)Nc2ncc(C)s2)c1	-4.79%
OC1(CNc2ccc(Br)cn2)CCSCC1	5.63%
COCCNC(=O)NCc1ccc(-n2ccc(C(F)(F)F)n2)cc1	-7.29%
CCSCc1ccc(C(=O)N2CCCN(CC(N)=O)CC2)cc1	10.5%
OCCN1CCC(CNCc2cn(-c3ccccc3)nn2)CC1	0.03%
CC(C)Sc1ccc(N2CCN(Cc3ccccn3)CC2)nn1	2.11%
COc1cccc(-c2cc(NCc3cscn3)n(C)n2)c1	3.69%
CC(Cn1cccn1)NC(=O)C1=Cc2ccccc2OC1 (stereo unspecified)	2.86%
Cc1nnc2n1CCN(C(=O)c1cnc3c(cnn3C(C)C)c1)C2	-6.69%
CCCN1CCCN(C(=O)Nc2ccc3c(c2)OCO3)CC1	-4.92%
O=C(NCc1ccccc1OCCO)Nc1ccc2c(c1)CCC2	9.46%
Cc1c(CNC(=O)NCc2cccc(-n3cncn3)c2)cnn1C	1.78%
COc1c(CNC2CCOc3ccccc32)c(C)nn1C (stereo unspecified)	4.25%
COC(=O)N1CCN(Cc2csc(-c3ncccn3)n2)CC1	-7.53%
CC(C)c1cnc(CN(C)C2CCN(CCc3ccccn3)C2)o1 (stereo unspecified)	2.37%
CN(C)c1nccc(CNS(=O)(=O)c2cc(Cl)cc(Cl)c2)n1	-138%
CCc1cnc(CN2C(=O)CC3(CCSC3)C2=O)o1 (stereo unspecified)	-9.36%

Compound	cytotoxicity at 10 µM
Cc1cc(CS(=O)(=O)C(C)c2ccc(F)cc2)on1 (stereo unspecified)	-0.0986%
Cc1ccccc1CNCC(O)c1ccc(OC(C)C)cc1 (stereo unspecified)	-6.17%
Cc1cccc(C(=O)Nc2c(C(N)=O)n[nH]c2C)c1C	-1.49%
O=C(c1ccc(=O)[nH]n1)N1CCC(CN2CCOCC2)CC1	4.13%
COCc1noc(CCC(=O)c2ccc3c(c2)OCCO3)n1	0.923%
COc1ccc(C)cc1NC(=O)CNc1ccn(CC(N)=O)n1	-8.28%
CS(=O)(=O)NCC(=O)NC(Cc1ccccc1)C1CCCC1 (stereo unspecified)	0.69%
Cc1cc(N2CCC(NC(=O)CCc3cnn(C)c3)CC2)nc(C)n1	-2.01%
CC(NC(=O)COc1ccccc1Cl)c1nnc2n1CCC2 (stereo unspecified)	-6%
COc1ccc(C)cc1C(C)NCc1cccn1C (stereo unspecified)	-5.89%
Cc1cccc(-c2nc(C)nn2CN2CCN(S(C)(=O)=O)CC2)c1	0.729%
CC1CCN(C(=O)CSCc2nc(C3CC3)no2)CC1	1.26%
Cn1ncnc1NCc1ccc(F)cc1	0.361%
CC(C)c1nsc(NC2CCOC3(CCCC3)C2)n1 (stereo unspecified)	8.83%
Nc1cc2c(nn1)CCN(C(=O)c1ccc(-c3ccco3)[nH]c1=O)C2	-3.73%
Cc1cc(F)c(S(=O)(=O)N(C)CCn2cccn2)cc1F	0.532%
Cc1noc(C)c1C[S+]([O-])Cc1cn2cccc(C)c2n1 (stereo unspecified)	2.14%
COc1c(C)cnc(CSc2nnc(C)s2)c1C	-4.66%
